# According to ChEMBL document CHEMBL1153386, “Allopregnanolone (3alpha-hydroxy-5alpha-pregnan-20-one) derivatives with a polar chain in position 16alpha: synthesis and activity” (J Med Chem, 2009):
# Key:
# Rattus norvegicus [1] = species: Rattus norvegicus; assay: Displacement of [35S]TBPS from Wistar rat brain GABAA receptor at 100 nM relative to control
# How it was run: (§1)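 Whole-brain membranes from adult male Wistar rats, resuspended in 20 mM KH2PO4/200 mM KCl, pH 7.4. Incubated 60 min at 37 °C with 2 nM [35S]TBPS, 1 µM GABA and steroid at 1 nM–10 µM. Nonspecific binding defined with 200 µM picrotoxinin. Binding expressed as % of DMSO control samples.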
# [2] = Displacement of [35S]TBPS from Wistar rat brain GABAA receptor; how it was run: as §1
# Rattus norvegicus [3] = species: Rattus norvegicus; assay: Displacement of [35S]TBPS from Wistar rat brain GABAA receptor relative to control; how it was run: as §1
Structure (SMILES),inhibition (Rattus norvegicus [1]) [%],IC50 [2] [nM],Imax (Rattus norvegicus [3]) [%]
CC(=O)[C@H]1[C@H](CC(N)=O)C[C@H]2[C@@H]3CC[C@H]4C[C@H](O)CC[C@]4(C)[C@H]3CC[C@@]21C,< 15,,
NC(=O)OCC(COC(N)=O)c1ccccc1 [FELBAMATE],,95,18
CC(=O)[C@H]1[C@H](C(CO)CO)C[C@H]2[C@@H]3CC[C@H]4C[C@H](O)CC[C@]4(C)[C@H]3CC[C@@]21C,< 15,,
CC(=O)[C@H]1[C@H](OCCOCCO)C[C@H]2[C@@H]3CC[C@H]4C[C@H](O)CC[C@]4(C)[C@H]3CC[C@@]21C,< 15,,
CC(=O)[C@H]1[C@H](CC(=O)O)C[C@H]2[C@@H]3CC[C@H]4C[C@H](O)CC[C@]4(C)[C@H]3CC[C@@]21C,,40,19
CC(=O)[C@H]1[C@H](CCOC(N)=O)C[C@H]2[C@@H]3CC[C@H]4C[C@H](O)CC[C@]4(C)[C@H]3CC[C@@]21C,,750,61
CC(=O)[C@H]1[C@H](OCCO)C[C@H]2[C@@H]3CC[C@H]4C[C@H](O)CC[C@]4(C)[C@H]3CC[C@@]21C,< 15,,
CC(=O)[C@H]1[C@H](OCC(O)CO)C[C@H]2[C@@H]3CC[C@H]4C[C@H](O)CC[C@]4(C)[C@H]3CC[C@@]21C (stereo partly drawn),< 15,,
CC(=O)[C@H]1[C@H](CC#N)C[C@H]2[C@@H]3CC[C@H]4C[C@H](O)CC[C@]4(C)[C@H]3CC[C@@]21C,< 15,,
CC(=O)[C@H]1CC[C@H]2[C@@H]3CC[C@H]4C[C@H](O)CC[C@]4(C)[C@H]3CC[C@]12C [BREXANOLONE],,80,79
CC(=O)[C@H]1[C@H](CCOC(N)=O)C[C@H]2[C@@H]3CC[C@H]4C[C@H](OC(N)=O)CC[C@]4(C)[C@H]3CC[C@@]21C,,300,59
CC(=O)[C@H]1[C@H](C(COC(N)=O)COC(N)=O)C[C@H]2[C@@H]3CC[C@H]4C[C@H](O)CC[C@]4(C)[C@H]3CC[C@@]21C,,86,26
